Assay results from PMC11348278 (Proceedings of the National Academy of Sciences of the …, 2024).

What was measured:
[1] = test system: L444P/L444P GCase; assay: GCase lysed cell assay; type: cell-based, human; details: L444P/L444P fibroblasts, 72 h; for improvement of GCase activity, compound alone: individual treatment (Fig. 5B)
[2] = test system: integrated stress response (eIF2B); details: read-out: IC50 (reversal of ISR effects); cited from earlier work
[3] = test system: ISR and KEGG lysosome pathway genes; type: cell-based, human; details: L444P fibroblasts, 24 h; A16 500 nM, A18 1 µM, Apilimod 50 nM
[4] = placebo-controlled trials; cited from earlier work
[5] = test system: L444P/L444P Gaucher patient fibroblasts; assay: Nuclear stain cell toxicity/viability; type: cell-based, human; details: 72 h, 2.5 µM A16 / 10 µM A18
In short: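 Toxicity by nuclear stains: fibroblasts at 10,000 cells/well, attached overnight, then treated for 72 h in DMSO (final 0.1%). Stained with Hoechst and SYTOX Orange per the manufacturer's instructions.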

[6] = test system: L444P/L444P Gaucher patient fibroblasts; assay: CellTiter-Glo ATP-based viability assay, patient fibroblasts; type: cell-based, human; details: 72 h
In short: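 Viability by ATP content: fibroblasts seeded at 10,000 cells/well, attached overnight, then treated for 72 h in DMSO (final 0.1%). CellTiter-Glo added per the manufacturer's instructions; luminescence-based ATP read-out.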

[7] = test system: U251 cells; assay: PIKfyve-related vacuolization, brightfield microscopy of U251 cells; type: cell-based, human; details: high concentrations
In short: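 U251 cells plated at 25,000 cells/well, attached overnight, then treated for 24 h in DMSO (final 0.1%). Vacuolization observed by brightfield microscopy.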

[8] = molecular target: isolated recombinant PIKfyve (Homo sapiens, UniProt Q9Y2I7); assay: DiscoveRX KINOMEScan for PIKfyve; type: binding
isolated recombinant PIKfyve, sequence (Q9Y2I7 whole entry): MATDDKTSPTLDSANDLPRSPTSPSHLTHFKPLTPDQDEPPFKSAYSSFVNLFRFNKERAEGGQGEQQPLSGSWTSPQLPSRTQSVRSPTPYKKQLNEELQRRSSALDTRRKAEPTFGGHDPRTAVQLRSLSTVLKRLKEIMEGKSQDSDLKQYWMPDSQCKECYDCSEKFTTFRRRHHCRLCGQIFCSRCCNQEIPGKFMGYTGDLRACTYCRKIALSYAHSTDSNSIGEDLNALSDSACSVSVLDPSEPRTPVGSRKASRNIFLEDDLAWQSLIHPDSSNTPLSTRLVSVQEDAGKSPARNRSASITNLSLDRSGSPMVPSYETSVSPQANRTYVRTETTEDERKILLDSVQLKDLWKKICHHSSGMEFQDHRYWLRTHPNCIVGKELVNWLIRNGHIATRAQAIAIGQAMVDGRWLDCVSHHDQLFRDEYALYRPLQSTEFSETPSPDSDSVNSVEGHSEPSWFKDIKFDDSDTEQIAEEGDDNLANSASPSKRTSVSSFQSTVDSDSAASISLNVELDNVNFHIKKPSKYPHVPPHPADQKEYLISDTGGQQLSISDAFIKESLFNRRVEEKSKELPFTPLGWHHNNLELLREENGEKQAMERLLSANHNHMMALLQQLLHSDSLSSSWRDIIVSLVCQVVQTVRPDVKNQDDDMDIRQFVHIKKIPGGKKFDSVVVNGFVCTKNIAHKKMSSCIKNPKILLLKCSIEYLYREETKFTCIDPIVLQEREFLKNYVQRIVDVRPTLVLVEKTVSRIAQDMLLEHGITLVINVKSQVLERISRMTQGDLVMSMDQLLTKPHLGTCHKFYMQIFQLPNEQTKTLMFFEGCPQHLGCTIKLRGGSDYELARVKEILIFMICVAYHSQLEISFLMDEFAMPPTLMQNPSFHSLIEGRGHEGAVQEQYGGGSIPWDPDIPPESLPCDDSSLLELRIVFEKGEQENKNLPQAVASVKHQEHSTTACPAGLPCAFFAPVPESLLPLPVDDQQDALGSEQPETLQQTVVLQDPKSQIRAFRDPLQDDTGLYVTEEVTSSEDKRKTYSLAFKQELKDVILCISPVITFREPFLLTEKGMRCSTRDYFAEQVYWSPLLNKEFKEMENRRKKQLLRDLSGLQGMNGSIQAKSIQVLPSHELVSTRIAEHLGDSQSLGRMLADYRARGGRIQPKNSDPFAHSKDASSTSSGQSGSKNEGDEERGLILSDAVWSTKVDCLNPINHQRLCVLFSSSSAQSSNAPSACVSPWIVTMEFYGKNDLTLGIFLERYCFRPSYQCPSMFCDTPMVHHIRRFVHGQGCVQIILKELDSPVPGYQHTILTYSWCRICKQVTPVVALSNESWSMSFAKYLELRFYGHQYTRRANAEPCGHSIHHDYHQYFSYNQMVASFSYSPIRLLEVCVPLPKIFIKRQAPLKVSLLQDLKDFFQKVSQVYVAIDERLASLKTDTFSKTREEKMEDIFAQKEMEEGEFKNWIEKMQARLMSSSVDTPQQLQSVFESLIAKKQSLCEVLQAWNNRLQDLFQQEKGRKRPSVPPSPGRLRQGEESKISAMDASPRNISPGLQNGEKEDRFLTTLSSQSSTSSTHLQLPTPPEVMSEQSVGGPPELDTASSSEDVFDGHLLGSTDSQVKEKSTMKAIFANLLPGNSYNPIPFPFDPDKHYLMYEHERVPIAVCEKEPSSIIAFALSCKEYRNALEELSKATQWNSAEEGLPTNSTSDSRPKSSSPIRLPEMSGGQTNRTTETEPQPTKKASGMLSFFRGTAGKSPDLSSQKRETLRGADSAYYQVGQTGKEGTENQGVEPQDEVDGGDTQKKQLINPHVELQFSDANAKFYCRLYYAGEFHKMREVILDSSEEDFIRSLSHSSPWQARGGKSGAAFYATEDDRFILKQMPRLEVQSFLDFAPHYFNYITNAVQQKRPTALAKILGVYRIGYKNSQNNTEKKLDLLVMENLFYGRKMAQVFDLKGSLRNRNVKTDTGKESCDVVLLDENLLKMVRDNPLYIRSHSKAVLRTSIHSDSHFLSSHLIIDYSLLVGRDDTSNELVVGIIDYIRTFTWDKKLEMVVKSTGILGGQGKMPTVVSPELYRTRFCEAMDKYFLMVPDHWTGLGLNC

| Kd [8] [nM] | Compound | improvement of GCase activity, compound alone [1] | IC50 [2] [nM] | ISR activation by RNAseq-based transcriptional changes [3] | efficacy in autoimmune disorders (Crohn's Disease, Rheumatoid Arthritis) [4] | safety and pharmacokinetic profiles [4] | cell toxicity (Hoechst and Sytox Orange staining) [5] | cell viability (CellTiter-Glo ATP-based) [6] | vacuolization phenotype [7] | increase of GCase activity, cotreatment with ISRIB (observed) ([1]; A16 + ISRIB (Fig. 5B)) |
| --- | --- | --- | --- | --- | --- | --- | --- | --- | --- | --- |
| – | O=C(COc1ccc(Cl)cc1)NC1CCC(NC(=O)COc2ccc(Cl)cc2)CC1 (stereo not shown) [ISRIB, reference compound] | ~ 10% | 5 | – | – | – | – | – | – | – |
| – | Cc1cccc(/C=N/Nc2cc(N3CCOCC3)nc(OCCc3ccccn3)n2)c1 [Apilimod] | – | – | do not see RNAseq-based transcriptional changes | failed to show any efficacy | favorable safety and pharmacokinetic profiles | – | – | – | – |
| – | Ic1ccc(Nc2nc(NCCN3CCOCC3)nc(N3CCOCC3)n2)cc1 [A18] | – | – | do not see RNAseq-based transcriptional changes | – | – | minimal cell toxicity | above vehicle treatment | vacuolization phenotype | – |
| < 0.17 | c1ccc2c(-c3nn4c(-c5ccncc5)nnc4s3)c[nH]c2c1 [A16] | ~ 70% | – | do not see RNAseq-based transcriptional changes | – | – | minimal cell toxicity | above vehicle treatment | vacuolization phenotype | ~ 100% |
